This note sets out measurements from ChEMBL document CHEMBL2311295 (J Med Chem, 2013).

Experiment [1] has as its system HCT-116. Nature of the experiment: Ratio of vinblastine IC50 to compound IC50 for human HCT116 cells. Format: functional. In a few lines: (§1)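 Both IC50 values come from the 72 h acid phosphatase (A405) proliferation assay: six concentrations over 0–1,000 or 0–10,000 nM, with each value the mean of 4–16 determinations.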
Experiment [2] deals with HCT-116/VM46. As to the kind of experiment: Cytotoxicity against vinblastine-resistant human HCT116/VM46 cells after 72 hrs by phosphatase assay. Format: functional, cell-based. As to conditions: HCT-116/VM46, 72 h. The method, boiled down: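 Cells diluted to 30,000 cells/mL in DMEM with 10% FBS and seeded into 96-well plates (100 μL per well), then grown 24 h at 37 °C under 5% CO2. Test agents were made as 1 mM DMSO stocks with 10-fold serial dilutions and tested at six concentrations over 0–1,000 nM or 0–10,000 nM, in duplicate, for 72 h. Acid phosphatase read-out: substrate in 0.1 M NaOAc pH 5.5 with 0.1% Triton X-100, 15 min at 37 °C, stopped with NaOH, A405. IC50 is the mean of 4–16 determinations.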

Experiment [3] relates to HCT-116. As to the kind of experiment: Cytotoxicity against human HCT116 cells after 72 hrs by phosphatase assay. The conditions noted are these: HCT-116, 72 h. Format: functional, cell-based. In a few lines:
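Cells diluted to 30,000 cells/mL in DMEM with 10% FBS and seeded into 96-well plates (100 μL per well), then grown 24 h at 37 °C under 5% CO2. Test agents were made as 1 mM DMSO stocks with 10-fold serial dilutions and tested at six concentrations over 0–1,000 nM or 0–10,000 nM, in duplicate, for 72 h. Acid phosphatase read-out: substrate in 0.1 M NaOAc pH 5.5 with 0.1% Triton X-100, 15 min at 37 °C, stopped with NaOH, A405.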

The target of experiment [4] is Tubulin (Sus scrofa) (UniProt P02554+P02550). As to the kind of experiment: Displacement of [3H]-vinblastine from pig tubulin at 7.2 x 10^-5 M after 60 mins. Format: protein assay. The method, boiled down:
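Purified porcine tubulin (100 µL tubulin solution diluted with 850 µL general tubulin buffer) preincubated with 25 µL of 7.2 × 10⁻⁵ M ³H-vinblastine, 15 min at 37 °C. Then 25 µL of 7.2 × 10⁻⁵ M unlabeled test alkaloid added, incubation continued 60 min. Displacement of bound ³H-vinblastine measured by a previously described procedure.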

For experiment [5], the system named is HCT-116/VM46. Nature of the experiment: Ratio of vinblastine IC50 to compound IC50 for vinblastine-resistant human HCT116/VM46 cells. Type of experiment: functional. The method, boiled down:
as §1

Experiment [6] deals with HCT-116. Nature of the experiment: Ratio of IC50 for vinblastine-resistant human HCT116/VM46 cells to IC50 for human HCT116 cells. Format: functional. In a few lines:
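Ratio of IC50 in HCT116/VM46 to IC50 in HCT116. Both IC50 values come from the 72 h phosphatase (A405) growth inhibition assay: six concentrations up to 1,000 or 10,000 nM, run in duplicate, averaging 4–16 determinations each.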

The term IC50 denotes the concentration that inhibits the measured activity by half. The low end stands for greater potency, the high end for weaker potency. For orientation: inhibition means how much of the control response was suppressed. Lower therefore signals little suppression.

Molecules are shown by their SMILES.

Tubulin (Sus scrofa), sequence (P02550 whole entry, looked up): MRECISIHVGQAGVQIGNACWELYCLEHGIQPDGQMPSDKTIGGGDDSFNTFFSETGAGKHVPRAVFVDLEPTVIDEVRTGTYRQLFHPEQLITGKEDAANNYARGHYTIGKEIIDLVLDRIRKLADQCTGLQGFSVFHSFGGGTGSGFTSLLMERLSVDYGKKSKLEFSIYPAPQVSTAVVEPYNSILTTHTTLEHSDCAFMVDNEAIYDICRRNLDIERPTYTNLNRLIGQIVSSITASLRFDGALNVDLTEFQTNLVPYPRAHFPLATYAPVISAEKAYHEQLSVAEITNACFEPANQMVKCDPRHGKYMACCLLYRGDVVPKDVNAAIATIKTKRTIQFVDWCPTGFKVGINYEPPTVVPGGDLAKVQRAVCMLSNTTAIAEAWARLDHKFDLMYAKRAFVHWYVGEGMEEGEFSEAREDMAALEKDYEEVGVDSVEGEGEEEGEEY
Tubulin (Sus scrofa), sequence (P02554 whole entry, looked up): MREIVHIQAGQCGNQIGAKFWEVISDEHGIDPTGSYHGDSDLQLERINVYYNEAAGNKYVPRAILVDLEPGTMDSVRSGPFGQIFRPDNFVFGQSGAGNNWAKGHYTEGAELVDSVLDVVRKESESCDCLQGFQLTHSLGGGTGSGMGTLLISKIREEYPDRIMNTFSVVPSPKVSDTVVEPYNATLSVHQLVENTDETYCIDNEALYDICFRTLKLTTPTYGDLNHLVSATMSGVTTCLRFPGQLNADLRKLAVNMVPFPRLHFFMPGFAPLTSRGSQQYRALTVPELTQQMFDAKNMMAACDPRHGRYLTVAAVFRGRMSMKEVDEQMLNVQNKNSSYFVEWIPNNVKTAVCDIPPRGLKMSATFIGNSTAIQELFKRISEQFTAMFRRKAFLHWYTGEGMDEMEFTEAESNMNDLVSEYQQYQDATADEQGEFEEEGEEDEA

For `CC[C@]1(NC(=O)Nc2cccc(OC)c2)C[C@H]2CN(CCc3c([nH]c4ccccc34)[C@@](C(=O)OC)(c3cc4c(cc3OC)N(C)[C@H]3[C@@](O)(C(=O)OC)[C@H](OC(C)=O)[C@]5(CC)C=CCN6CC[C@]43[C@@H]65)C2)C1`, the “Ratio IC50” value in experiment [1] came out at 10. In addition, the figures for the IC50 in experiment [2] and in experiment [3] were 80 nM and 0.77 nM, respectively.

For `CC[C@]1(NC(=O)Nc2ccc(-c3ccccc3)cc2)C[C@H]2CN(CCc3c([nH]c4ccccc34)[C@@](C(=O)OC)(c3cc4c(cc3OC)N(C)[C@H]3[C@@](O)(C(=O)OC)[C@H](OC(C)=O)[C@]5(CC)C=CCN6CC[C@]43[C@@H]65)C2)C1`, the inhibition in experiment [4] worked out at 48.5%. Further, the figures for the IC50 in experiment [2] and in experiment [3] were 470 nM and 6.9 nM, respectively.

Take `CCNC(=O)N[C@@]1(CC)C[C@H]2CN(CCc3c([nH]c4ccc(F)cc34)[C@@](C(=O)OC)(c3cc4c(cc3OC)N(C)[C@H]3[C@@](O)(C(=O)OC)[C@H](OC(C)=O)[C@]5(CC)C=CCN6CC[C@]43[C@@H]65)C2)C1`: the “Ratio IC50” value in experiment [5] and in experiment [1] was 10 in each case. Further, the values for the IC50 in experiment [2] and in experiment [3] were 70 nM and 0.62 nM, respectively.

On to `CC[C@]1(NC(=O)NC2CC2)C[C@H]2CN(CCc3c([nH]c4ccccc34)[C@@](C(=O)OC)(c3cc4c(cc3OC)N(C)[C@H]3[C@@](O)(C(=O)OC)[C@H](OC(C)=O)[C@]5(CC)C=CCN6CC[C@]43[C@@H]65)C2)C1`, for which the “Ratio IC50” value in experiment [1] amounted to 10. The 50% inhibitory concentration (IC50) in experiment [2] is 85 nM; in experiment [3], 0.73 nM.

Turning to `CCCNC(=O)N[C@@]1(CC)C[C@H]2CN(CCc3c([nH]c4ccccc34)[C@@](C(=O)OC)(c3cc4c(cc3OC)N(C)[C@H]3[C@@](O)(C(=O)OC)[C@H](OC(C)=O)[C@]5(CC)C=CCN6CC[C@]43[C@@H]65)C2)C1`, the “Ratio IC50” value in experiment [1] is listed as 10. Also, the IC50 in experiment [2] is 220 nM; in experiment [3], 2.7 nM.

On to `CCNC(=O)N[C@@]1(CC)C[C@H]2CN(CCc3c([nH]c4ccccc34)[C@@](C(=O)OC)(c3cc4c(cc3OC)N(C)[C@H]3[C@@](O)(C(=O)OC)[C@H](OC(C)=O)[C@]5(CC)C=CCN6CC[C@]43[C@@H]65)C2)C1`, for which, in experiment [1], the “Ratio IC50” value is given as 10. Moreover, the IC50 in experiment [2] is 90 nM; in experiment [3], 0.73 nM.

Turning to `CC[C@]1(NC(=O)NC(C)C)C[C@H]2CN(CCc3c([nH]c4ccccc34)[C@@](C(=O)OC)(c3cc4c(cc3OC)N(C)[C@H]3[C@@](O)(C(=O)OC)[C@H](OC(C)=O)[C@]5(CC)C=CCN6CC[C@]43[C@@H]65)C2)C1`, in experiment [1], the “Ratio IC50” value was determined as 10. Also, the values for the IC50 in experiment [2] and in experiment [3] were 530 nM and 5.7 nM, respectively.

As for `CC[C@]1(NC(=O)NC)C[C@H]2CN(CCc3c([nH]c4ccccc34)[C@@](C(=O)OC)(c3cc4c(cc3OC)N(C)[C@H]3[C@@](O)(C(=O)OC)[C@H](OC(C)=O)[C@]5(CC)C=CCN6CC[C@]43[C@@H]65)C2)C1`, the “Ratio IC50” value in experiment [1] was determined as 10. For the same molecule, the IC50 in experiment [2] came out at 530 nM; in experiment [3] it was 0.82 nM.

With `CC[C@]1(NC(=S)NC2CCCCC2)C[C@H]2CN(CCc3c([nH]c4ccccc34)[C@@](C(=O)OC)(c3cc4c(cc3OC)N(C)[C@H]3[C@@](O)(C(=O)OC)[C@H](OC(C)=O)[C@]5(CC)C=CCN6CC[C@]43[C@@H]65)C2)C1`, the IC50 in experiment [2] is 520 nM; in experiment [3], 20 nM. Moreover, in experiment [6], the Ratio IC50 came to 26.

As to `CC[C@]1(O)C[C@H]2CN(CCc3c([nH]c4ccc(F)cc34)[C@@](C(=O)OC)(c3cc4c(cc3OC)N(C)[C@H]3[C@@](O)(C(=O)OC)[C@H](OC(C)=O)[C@]5(CC)C=CCN6CC[C@]43[C@@H]65)C2)C1`, the “Ratio IC50” value in experiment [1] worked out at 8.

`CC[C@]1(NC(=O)N(C)C)C[C@H]2CN(CCc3c([nH]c4ccccc34)[C@@](C(=O)OC)(c3cc4c(cc3OC)N(C)[C@H]3[C@@](O)(C(=O)OC)[C@H](OC(C)=O)[C@]5(CC)C=CCN6CC[C@]43[C@@H]65)C2)C1` came in with an inhibition in experiment [4] of 45.1%. Besides, the IC50 in experiment [2] was 80 nM; in experiment [3], 2.8 nM. The “Ratio IC50” value in experiment [6] was 10.

As for `CC[C@]1(NC(=O)Nc2ccccc2OC)C[C@H]2CN(CCc3c([nH]c4ccccc34)[C@@](C(=O)OC)(c3cc4c(cc3OC)N(C)[C@H]3[C@@](O)(C(=O)OC)[C@H](OC(C)=O)[C@]5(CC)C=CCN6CC[C@]43[C@@H]65)C2)C1`, in experiment [1], the “Ratio IC50” value is listed as 10. In addition, the values for the IC50 in experiment [2] and in experiment [3] were 65 nM and 0.77 nM, respectively.

On to `CC[C@]1(N)C[C@H]2CN(CCc3c([nH]c4ccccc34)[C@@](C(=O)OC)(c3cc4c(cc3OC)N(C)[C@H]3[C@@](O)(C(=O)OC)[C@H](OC(C)=O)[C@]5(CC)C=CCN6CC[C@]43[C@@H]65)C2)C1`, for which the IC50 in experiment [2] is above 10000 nM; in experiment [3], 600 nM.

Consider `CC[C@]1(NC(=O)NC2CCCCC2)C[C@H]2CN(CCc3c([nH]c4ccccc34)[C@@](C(=O)OC)(c3cc4c(cc3OC)N(C)[C@H]3[C@@](O)(C(=O)OC)[C@H](OC(C)=O)[C@]5(CC)C=CCN6CC[C@]43[C@@H]65)C2)C1`, for which the IC50 in experiment [2] amounted to 450 nM; in experiment [3], 5.4 nM.

In the case of `CC[C@]1(NC(=O)NC(C)(C)C)C[C@H]2CN(CCc3c([nH]c4ccccc34)[C@@](C(=O)OC)(c3cc4c(cc3OC)N(C)[C@H]3[C@@](O)(C(=O)OC)[C@H](OC(C)=O)[C@]5(CC)C=CCN6CC[C@]43[C@@H]65)C2)C1`, the IC50 in experiment [2] was 670 nM; in experiment [3], 20 nM.

Turning to `CC[C@]1(NC(=S)NCCc2ccc(F)cc2)C[C@H]2CN(CCc3c([nH]c4ccccc34)[C@@](C(=O)OC)(c3cc4c(cc3OC)N(C)[C@H]3[C@@](O)(C(=O)OC)[C@H](OC(C)=O)[C@]5(CC)C=CCN6CC[C@]43[C@@H]65)C2)C1`, the IC50 was found to be 750 nM in experiment [2] and 60 nM in experiment [3].

`CC[C@]1(NC(N)=O)C[C@H]2CN(CCc3c([nH]c4ccccc34)[C@@](C(=O)OC)(c3cc4c(cc3OC)N(C)[C@H]3[C@@](O)(C(=O)OC)[C@H](OC(C)=O)[C@]5(CC)C=CCN6CC[C@]43[C@@H]65)C2)C1`: the IC50 in experiment [2] amounted to 4400 nM; in experiment [3], 7.5 nM.

Consider `CC[C@]1(NC(=O)N2CCCCC2)C[C@H]2CN(CCc3c([nH]c4ccccc34)[C@@](C(=O)OC)(c3cc4c(cc3OC)N(C)[C@H]3[C@@](O)(C(=O)OC)[C@H](OC(C)=O)[C@]5(CC)C=CCN6CC[C@]43[C@@H]65)C2)C1`, for which the IC50 was 50 nM in experiment [2] and 3.9 nM in experiment [3]. In experiment [6], the Ratio IC50 stood at 10.
